From ChEMBL document CHEMBL4138044, “Withaferin A induces cell death and differentiation in multiple myeloma cancer stem cells” (Medchemcomm, 2017)
The source made the active and inactive calls. The rule behind the calls is not given here.

Legend:
[1] = Cell cycle arrest in human […] cells assessed as accumulation at sub-G1 phase at 2.5 uM […] by FxCycle violet staining-based flow cytometric method (reference value: 10.8%); format: functional
Summary of the method: (§1)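 Cells treated 24 h with vehicle or WFA; MM-CSCs were seeded at 100 000 per well and left to adhere 24 h first, RPMIs seeded at 300 000 per well and treated at once. Floating and adherent cells fixed and permeabilized, adjusted to 10^6 cells/mL in PBS, then stained with FxCycle DNA dye for 30 min at room temperature. Flow cytometry; ≥3 independent experiments, mean ± SEM.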

Homo sapiens [2] = species: Homo sapiens; assay: Induction of apoptosis in human […] cells assessed as increase in late apoptotic cells at 1.25 uM after 24 hrs by annexin V/propidium iodide staining-based flow cytometric method; format: functional, cell-based
Summary of the method: (§2)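 Annexin V/propidium iodide apoptosis staining after 24 h WFA. MM-CSCs adhered 24 h before treatment; RPMIs treated immediately after seeding at 300 000 per well. Floating and adherent cells washed, adjusted to 10^6 cells/mL, stained 15 min at room temperature, flow cytometry separating viable, early and late apoptotic cells; ≥3 independent experiments, mean ± SEM.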

[3] = tested on: Multiple myeloma cancer stem cell; assay: Cell cycle arrest in human multiple myeloma cancer stem cells assessed as accumulation at G1 phase at 0.62 uM […] by FxCycle violet staining-based flow cytometric method (reference value: 45.1%); format: functional; summary of the method: as §1
[4] = tested on: Multiple myeloma cancer stem cell; assay: Induction of differentiation of human multiple myeloma cancer stem cells assessed as upregulation of Kit mRNA expression at 0.31 to 5 uM after 24 hrs by qPCR method; format: functional, cell-based
Summary of the method: (§3)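 MM-CSCs treated with vehicle or increasing WFA concentrations for 24 h. Relative mRNA levels of the stemness markers then measured; mean ± SEM of 3 independent experiments, one-way ANOVA with Bonferroni test.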

[5] = tested on: Multiple myeloma cancer stem cell; assay: Cell cycle arrest in human multiple myeloma cancer stem cells assessed as accumulation at G2/M phase at 2.5 uM […] by FxCycle violet staining-based flow cytometric method (reference value: 22.9%); format: functional; summary of the method: as §1
[6] = tested on: Multiple myeloma cancer stem cell; assay: Induction of morphological changes in human multiple myeloma cancer stem cells assessed as appearance in circular shape at 0.62 uM after 24 hrs by phalloidin/DAPI staining-based assay; format: functional
Summary of the method: (§4)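 MM-CSCs seeded at 5000 cells/well and allowed to adhere 24 h, then treated with increasing WFA for 24 h. Fixed in 4% paraformaldehyde for 10 min, permeabilized with 0.1% Triton X-100 for 5 min, stained with 5 U/mL phalloidin for 20 min and 1 μg/mL DAPI for 5 min at room temperature. Imaged; cell area and circularity quantified; 3 experiments.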

Homo sapiens [7] = species: Homo sapiens; assay: Cytotoxicity against human RPMI18226 cells assessed as increase in dead cells at 1.25 uM after 24 hrs by calcein AM/ethidium homodimer staining-based flow cytometric method (reference value: 21.4%); format: functional, cell-based
[8] = Cell cycle arrest in human […] cells assessed as accumulation at sub-G1 phase at 0.62 uM […] by FxCycle violet staining-based flow cytometric method (reference value: 10.8%); format: functional; summary of the method: as §1
[9] = tested on: Multiple myeloma cancer stem cell; assay: Cell cycle arrest in human multiple myeloma cancer stem cells assessed as accumulation at G1 phase at 1.25 uM […] by FxCycle violet staining-based flow cytometric method (reference value: 45.1%); format: functional; summary of the method: as §1
[10] = tested on: Multiple myeloma cancer stem cell; assay: Cytotoxicity against human multiple myeloma cancer stem cells assessed as dead cells at 10 uM after 24 hrs by calcein AM/ethidium homodimer staining-based flow cytometric method (reference value: 0.7%); format: functional
[11] = Cell cycle arrest in human […] cells assessed as accumulation at G1 phase at 1.25 uM […] by FxCycle violet staining-based flow cytometric method (reference value: 28.2%); format: functional; summary of the method: as §1
[12] = tested on: Multiple myeloma cancer stem cell; assay: Induction of morphological changes in human multiple myeloma cancer stem cells assessed as appearance of epithelial/lymphoblastic-like morphology at 0.62 uM after 24 hrs by phalloidin/DAPI staining-based assay; format: functional; summary of the method: as §4
[13] = Antiproliferative activity against human […] cells after 72 hrs by XTT assay; format: functional, cell-based
Summary of the method: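 RPMI 8226 cells in RPMI 1640 with 10% FBS, plated at 15 000 cells/well and treated immediately with 0–10 μM WFA for 72 h. XTT added for 4 h. Growth as absorbance relative to vehicle control ×100. IC50 fitted from at least five concentrations; mean of three independent experiments ± SEM.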

Homo sapiens [14] = species: Homo sapiens; assay: Induction of apoptosis in human […] cells assessed as decrease in viable cells at 1.25 uM after 24 hrs by annexin V/propidium iodide staining-based flow cytometric method; format: functional, cell-based; summary of the method: as §2
[15] = tested on: Multiple myeloma cancer stem cell; assay: Induction of apoptosis in human multiple myeloma cancer stem cells assessed as increase in late apoptotic cells at 5 uM after 24 hrs by annexin V/propidium iodide staining-based flow cytometric method; format: functional; summary of the method: as §2
[16] = tested on: Multiple myeloma cancer stem cell; assay: Induction of morphological changes in human multiple myeloma cancer stem cells assessed as appearance in spherical shape at 1.25 uM after 24 hrs by phalloidin/DAPI staining-based assay; format: functional; summary of the method: as §4
[17] = tested on: Multiple myeloma cancer stem cell; assay: Induction of differentiation of human multiple myeloma cancer stem cells assessed as downregulation of MSI2 mRNA expression at 0.31 to 5 uM after 24 hrs by qPCR method; format: functional, cell-based; summary of the method: as §3
RPMI-8226 (Homo sapiens) [18] = assay: Cell cycle arrest in human RPMI-8226 cells assessed as accumulation at S phase at 1.25 uM […] by FxCycle violet staining-based flow cytometric method (reference value: 40.9%)
[19] = Cytotoxicity against human RPMI18226 cells assessed as dead cells at 10 uM after 24 hrs by calcein AM/ethidium homodimer staining-based flow cytometric method (reference value: 21.4%); format: functional
[20] = tested on: Multiple myeloma cancer stem cell; assay: Cytotoxicity against human multiple myeloma cancer stem cells assessed as cell viability at 2.5 uM after 24 hrs by calcein AM/ethidium homodimer staining-based flow cytometric method (reference value: 95.7%); format: functional; conditions: read-out: Activity
[21] = tested on: Multiple myeloma cancer stem cell; assay: Induction of morphological changes in human multiple myeloma cancer stem cells assessed as appearance of larger cytoplasmic area at 1.25 uM after 24 hrs by phalloidin/DAPI staining-based assay; format: functional; summary of the method: as §4
[22] = Cytotoxicity against human CD34-positive hematopoietic stem cells assessed as decrease in cell viability at 10 uM after 24 hrs by calcein AM/ethidium homodimer staining-based flow cytometric method
Homo sapiens [23] = species: Homo sapiens; assay: Cytotoxicity against human RPMI18226 cells assessed as decrease in cell viability after 24 hrs by calcein AM/ethidium homodimer staining-based flow cytometric method; format: functional
[24] = tested on: Multiple myeloma cancer stem cell; assay: Cell cycle arrest in human multiple myeloma cancer stem cells assessed as accumulation at G2/M phase at 1.25 uM […] by FxCycle violet staining-based flow cytometric method (reference value: 22.9%); format: functional; summary of the method: as §1
RPMI-8226 (Homo sapiens) [25] = assay: Cell cycle arrest in human RPMI-8226 cells assessed as accumulation at S phase at 0.62 uM […] by FxCycle violet staining-based flow cytometric method (reference value: 40.9%)
[26] = tested on: Multiple myeloma cancer stem cell; assay: Antimigratory activity in human multiple myeloma cancer stem cells at 2.5 uM after 24 hrs by scratch assay; format: functional, cell-based
Summary of the method: (§5)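 MM-CSCs seeded at 100 000 cells per well, grown 24 h to a confluent monolayer, scratched with a pipette tip and imaged at 0 h. Cells then treated with increasing WFA concentrations for 24 h and the same spot re-imaged. Percent unfilled space = scratch width at 24 h / width at 0 h × 100; recovery = 100 − unfilled. 3 independent experiments.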

[27] = tested on: Multiple myeloma cancer stem cell; assay: Induction of differentiation of human multiple myeloma cancer stem cells assessed as downregulation of CD166 mRNA expression at 0.31 to 5 uM after 24 hrs by qPCR method; format: functional, cell-based; summary of the method: as §3
[28] = tested on: Multiple myeloma cancer stem cell; assay: Induction of differentiation of human multiple myeloma cancer stem cells assessed as downregulation of SOX2 mRNA expression at 0.31 to 5 uM after 24 hrs by qPCR method; format: functional, cell-based; summary of the method: as §3
[29] = tested on: Multiple myeloma cancer stem cell; assay: Cytotoxicity against human multiple myeloma cancer stem cells assessed as cell viability at 10 uM after 24 hrs by calcein AM/ethidium homodimer staining-based flow cytometric method (reference value: 95.7%); format: functional; conditions: read-out: Activity
[30] = Cell cycle arrest in human […] cells assessed as accumulation at sub-G1 phase at 1.25 uM […] by FxCycle violet staining-based flow cytometric method (reference value: 10.8%); format: functional; summary of the method: as §1
[31] = tested on: Multiple myeloma cancer stem cell; assay: Antimigratory activity in human multiple myeloma cancer stem cells at 0.62 to 1.25 uM after 24 hrs by scratch assay; format: functional, cell-based; summary of the method: as §5
[32] = tested on: Multiple myeloma cancer stem cell; assay: Cytotoxicity against human multiple myeloma cancer stem cells assessed as dying cells at 10 uM after 24 hrs by calcein AM/ethidium homodimer staining-based flow cytometric method (reference value: 3.6%); format: functional
[33] = tested on: Multiple myeloma cancer stem cell; assay: Induction of differentiation of human multiple myeloma cancer stem cells assessed as downregulation of CD151 mRNA expression at 0.31 to 5 uM after 24 hrs by qPCR method; format: functional, cell-based; summary of the method: as §3
[34] = tested on: Multiple myeloma cancer stem cell; assay: Induction of apoptosis in human multiple myeloma cancer stem cells assessed as decrease in viable cells at 5 uM after 24 hrs by annexin V/propidium iodide staining-based flow cytometric method; format: functional; summary of the method: as §2
[35] = tested on: Multiple myeloma cancer stem cell; assay: Cytotoxicity against human multiple myeloma cancer stem cells assessed as decrease in cell viability after 24 hrs by calcein AM/ethidium homodimer staining-based flow cytometric method; format: functional
Homo sapiens [36] = species: Homo sapiens; assay: Cell cycle arrest in human […] cells assessed as accumulation at sub-G1 phase […] by FxCycle violet staining-based flow cytometric method; format: functional; summary of the method: as §1
[37] = tested on: Multiple myeloma cancer stem cell; assay: Antiproliferative activity against human multiple myeloma cancer stem cells after 72 hrs by MTT assay; format: functional, cell-based
Summary of the method: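 MM-CSCs plated at 5000 cells/well and allowed to adhere 24 h, then exposed to 0–10 μM WFA for 72 h. MTT added for 2 h. Growth taken as absorbance relative to vehicle-control wells ×100. IC50 fitted from at least five concentrations; mean of three independent experiments ± SEM.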

[38] = tested on: Multiple myeloma cancer stem cell; assay: Cell cycle arrest in human multiple myeloma cancer stem cells assessed as accumulation at G1 phase at 2.5 uM […] by FxCycle violet staining-based flow cytometric method (reference value: 45.1%); format: functional; summary of the method: as §1
[39] = tested on: Multiple myeloma cancer stem cell; assay: Induction of morphological changes in human multiple myeloma cancer stem cells assessed as cell enlargement at 0.62 uM after 24 hrs by phalloidin/DAPI staining-based assay; format: functional; summary of the method: as §4
[40] = tested on: Multiple myeloma cancer stem cell; assay: Induction of differentiation of human multiple myeloma cancer stem cells assessed as upregulation of CD44 mRNA expression at 0.31 to 5 uM after 24 hrs by qPCR method; format: functional, cell-based; summary of the method: as §3
[41] = Cell cycle arrest in human […] cells assessed as accumulation at G2/M phase at 1.25 uM […] by FxCycle violet staining-based flow cytometric method (reference value: 20.2%); format: functional; summary of the method: as §1
[42] = Cytotoxicity against human RPMI18226 cells assessed as cell viability at 10 uM after 24 hrs by calcein AM/ethidium homodimer staining-based flow cytometric method (reference value: 67.7%); format: functional; conditions: RPMI18226, 24 h, read-out: Activity
RPMI-8226 (Homo sapiens) [43] = assay: Cell cycle arrest in human RPMI-8226 cells assessed as accumulation at S phase at 2.5 uM […] by FxCycle violet staining-based flow cytometric method (reference value: 40.9%)
[44] = Cytotoxicity against human CD34-positive hematopoietic stem cells assessed as decrease in cell viability at <5 uM after 24 hrs by calcein AM/ethidium homodimer staining-based flow cytometric method
[45] = Cytotoxicity against human RPMI18226 cells assessed as cell viability at 1.25 uM after 24 hrs by calcein AM/ethidium homodimer staining-based flow cytometric method (reference value: 67.7%); format: functional; conditions: RPMI18226, 24 h, read-out: Activity

## CC1=C(CO)C(=O)O[C@@H]([C@@H](C)[C@H]2CC[C@H]3[C@@H]4C[C@H]5O[C@]56[C@@H](O)C=CC(=O)[C@]6(C)[C@H]4CC[C@]23C)C1 [WITHAFERIN A]
[1]
  Activity: 21.5%
Homo sapiens [2]
  Activity: Active
[3]
  Activity: 21.5%
[4]
  Activity: Active
[5]
  Activity: 61.4%
[6]
  Activity: Active
Homo sapiens [7]
  Activity: Active
[8]
  Activity: 15.6%
[9]
  Activity: 15.5%
[10]
  Activity: 56.4%
[11]
  Activity: 19.1%
[12]
  Activity: Active
[13]
  IC50: 224 nM
Homo sapiens [14]
  Activity: Active
[15]
  Activity: Active
[16]
  Activity: Active
[17]
  Activity: Active
RPMI-8226 (Homo sapiens) [18]
  Activity: 29.4%
[19]
  Activity: 87%
[20]
  viability at 2.5 µM: 64.6%
[21]
  Activity: Active
[22]
  Activity: Toxic
Homo sapiens [23]
  Activity: Dose-dependent effect
[24]
  Activity: 59.6%
RPMI-8226 (Homo sapiens) [25]
  Activity: 31.7%
[26]
  Activity: Active
[27]
  Activity: Active
[28]
  Activity: Active
[29]
  viability at 10 µM: 12.1%
[30]
  Activity: 23.1%
[31]
  Activity: inactive
[32]
  Activity: 31.5%
[33]
  Activity: Active
[34]
  Activity: Active
[35]
  Activity: Dose-dependent effect
Homo sapiens [36]
  Activity: Dose-dependent effect
[37]
  IC50: 650 nM
[38]
  Activity: 19.5%
[39]
  Activity: Active
[40]
  Activity: Active
[41]
  Activity: 28.4%
[42]
  viability at 10 µM: 8.2%
RPMI-8226 (Homo sapiens) [43]
  Activity: 34%
[44]
  Activity: Non-Toxic
[45]
  viability at 1.25 µM: 32.1%
